Data: ChEMBL document CHEMBL1275322, “Synthesis and cytotoxic evaluation of 1-carboxamide and 1-amino side chain substituted β-carbolines” (Eur J Med Chem, 2010)

Legend:
Format in all cases: functional, cell-based
786-0 = assay: Cytotoxicity against human 786-0 cells by MTT assay
Method in brief: (§1)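 Cells grown in RPMI-1640 with 10% (v/v) fetal calf serum, 100 μg ml⁻¹ penicillin and 100 μg ml⁻¹ streptomycin at 37 °C, humidified 5% CO₂, in 96-well cultures. Compounds from DMSO stocks; final DMSO 2% (v/v) or lower. MTT staining read as optical density. IC50 is the concentration reducing OD by 50% vs untreated cells. Mean ± SD of at least five independent determinations. Top concentration 300 μM.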

769-P = assay: Cytotoxicity against human 769-P cells by MTT assay; method in brief: as §1
OS-RC-2 = assay: Cytotoxicity against human OS-RC2 cells by MTT assay; method in brief: as §1
HepG2 = assay: Cytotoxicity against human HepG2 cells by MTT assay; method in brief: as §1
KB = assay: Cytotoxicity against human KB cells by MTT assay; method in brief: as §1
A-375 = assay: Cytotoxicity against human A375 cells by MTT assay; method in brief: as §1
MCF7 = assay: Cytotoxicity against human MCF7 cells by MTT assay; method in brief: as §1
HT-29 = assay: Cytotoxicity against human HT-29 cells by MTT assay; method in brief: as §1
CWR22R = assay: Cytotoxicity against human 22Rv1 cells by MTT assay; method in brief: as §1
[1] = Cytotoxicity against human […] cells by MTT assay; method in brief: as §1

Row | SMILES | IC50 (786-0) | IC50 (769-P) | IC50 (OS-RC-2) | IC50 (HepG2) | IC50 (KB) | IC50 (A-375) | IC50 (MCF7) | IC50 (HT-29) | IC50 (CWR22R) | IC50 [1]
1 | NCCNC(=O)c1nccc2c1[nH]c1ccccc12 | 86.1 µM | 124 µM | 63.9 µM | 122 µM | 118 µM | 65.3 µM | 80.4 µM | 55.6 µM | 124 µM | 77.7 µM
2 | NCCNc1nccc2c1[nH]c1ccccc12 | 31.9 µM | 31.5 µM | 40 µM | 30.6 µM | 25.4 µM | 33.4 µM | 87.2 µM | 33.4 µM | 41.3 µM | 36 µM
3 | CCCCn1c2ccccc2c2ccnc(Br)c21 | > 300 µM | > 300 µM | 136 µM | > 300 µM | > 300 µM | > 300 µM | 256 µM | 186 µM | 236 µM | > 300 µM
4 | Fc1c(F)c(F)c(Cn2c3ccccc3c3ccnc(Br)c32)c(F)c1F | > 300 µM | > 300 µM | > 300 µM | > 300 µM | > 300 µM | > 300 µM | > 300 µM | > 300 µM | > 300 µM | > 300 µM
5 | Brc1nccc2c3ccccc3n(CCCc3ccccc3)c12 | > 300 µM | 123 µM | 93.9 µM | > 300 µM | > 300 µM | > 300 µM | > 300 µM | 86.6 µM | 88 µM | > 300 µM
6 | CCCCn1c2ccccc2c2ccnc(NCCN)c21 | 18.9 µM | 68.7 µM | 9.3 µM | 6.6 µM | 20.5 µM | 22.8 µM | 33.6 µM | 13.3 µM | 14.2 µM | 25.3 µM
7 | NCCNc1nccc2c3ccccc3n(Cc3ccc(F)cc3)c12 | 18.8 µM | 1.8 µM | 16.3 µM | 4.4 µM | 19.1 µM | 15.6 µM | 21.4 µM | 9.1 µM | 17.9 µM | 9.7 µM
8 | NCCNc1nccc2c3ccccc3n(Cc3c(F)c(F)c(F)c(F)c3F)c12 | 5.8 µM | 10.4 µM | 12 µM | 12.8 µM | 11.8 µM | 12 µM | 15.1 µM | 9.9 µM | 12.5 µM | 11.9 µM
9 | NCCNc1nccc2c3ccccc3n(CCCc3ccccc3)c12 | 6.9 µM | 11.1 µM | 4.6 µM | 13.3 µM | 4.9 µM | 7.3 µM | 9.3 µM | 5.6 µM | 8.6 µM | 9.6 µM
10 | NCCCCNc1nccc2c3ccccc3n(CCCc3ccccc3)c12 | 2.7 µM | 2.2 µM | 4.2 µM | 4 µM | 11.3 µM | 9.5 µM | 12.8 µM | 17.5 µM | 2.9 µM | 8 µM
11 | NCCCCCCNc1nccc2c3ccccc3n(CCCc3ccccc3)c12 | 11.3 µM | 13.6 µM | 8.4 µM | 12.1 µM | 13 µM | 16.3 µM | 17.9 µM | 21.5 µM | 11.5 µM | 12.4 µM
12 | NCCCCCCNC(=O)c1nccc2c1[nH]c1ccccc12 | 72.7 µM | 75.3 µM | 58.5 µM | 85.5 µM | 86.9 µM | 37.7 µM | 46.8 µM | 73.2 µM | 33.6 µM | 109 µM
13 | CCN(CC)CCCNC(=O)c1nccc2c1[nH]c1ccccc12 | 111 µM | 54 µM | 93.9 µM | 243 µM | 62.3 µM | 107 µM | 164 µM | 61.2 µM | 46.2 µM | 174 µM
14 | CC[N+](C)(CC)CCCNC(=O)c1nccc2c1[nH]c1ccccc12 | > 300 µM | > 300 µM | > 300 µM | > 300 µM | > 300 µM | > 300 µM | > 300 µM | > 300 µM | > 300 µM | > 300 µM
15 | CC[N+](CC)(CCCNC(=O)c1nccc2c1[nH]c1ccccc12)Cc1ccccc1 | 137 µM | 101 µM | > 300 µM | > 300 µM | > 300 µM | > 300 µM | 51.1 µM | > 300 µM | 71.4 µM | > 300 µM
16 | NCCNC(=O)c1nccc2c3ccccc3n(CCCc3ccccc3)c12 | 11.8 µM | 32.5 µM | 15.7 µM | 15.9 µM | 9.9 µM | 13.7 µM | 22.3 µM | 17.9 µM | 10.8 µM | 20 µM
17 | CCN(CC)CCCNC(=O)c1nccc2c3ccccc3n(CCCc3ccccc3)c12 | 31.4 µM | 61 µM | 36.9 µM | 22.1 µM | 14 µM | 33.8 µM | 31.4 µM | 53.4 µM | 26.9 µM | 22.3 µM
18 | Fc1ccc(Cn2c3ccccc3c3ccnc(Br)c32)cc1 | > 300 µM | 252 µM | > 300 µM | > 300 µM | > 300 µM | > 300 µM | > 300 µM | 245 µM | > 300 µM | > 300 µM
19 | OCCNc1[nH]ccc2c3ccccc3nc1-2 | > 300 µM | 272 µM | 220 µM | 130 µM | > 300 µM | > 300 µM | > 300 µM | > 300 µM | 136 µM | > 300 µM
